# What was measured:
# [1] = system: hepatitis B virus (HBV); assay: Inhibition of HBsAg secretion in HBV-replicating HepAD38 cells; assay type: cell-based; details: for Inhibition of HBsAg secretion (in words): 5 μM, relative to vehicle 0.5% DMSO
# Summary of the method: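 HepAD38 cells carry an integrated HBV genome under a tetracycline-regulated promoter, […]. Cells were treated with test compound. HBsAg secreted into the culture supernatant was quantified by ELISA. Selectivity index was taken as CC50/IC50.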
# [2] = system: hepatitis B virus (HBV); assay: Reduction of intracellular HBV rcDNA in HepAD38 cells; assay type: cell-based; details: qPCR, relative to 0.5% DMSO vehicle
# [3] = system: HepAD38 cells; assay: Cytotoxicity in HepAD38 cells; assay type: cell-based; details: read-out: Cytotoxicity CC50, MTS assay, 0 to 100 μM
# [4] = system: hepatitis B virus (HBV); details: HepAD38 cells, 1–10 μM; cited from earlier work
# [5] = Cytotoxicity in HepAD38 cells; assay type: cell-based; details: human, Cytotoxicity CC50, HepAD38 cells, MTS assay, 0 to 100 μM
Compound,Inhibition of HBsAg secretion (in words) ([1]; HepAD38 cells),"Selectivity index: CC50/IC50 ([1]; HepAD38 cells, CC50 (MTS) / HBsAg IC50)","IC50 ([1]; Hepatitis B virus, HePAD38, read-out: HBsAg IC50) [µM]",rcDNA inhibition [%]: compound (5 μM) [2],CC50 [3] [µM],Effect on cccDNA levels (in words) [4],CC50 at 14 days [5] [µM]
"CC[C@]12C=CCN3CC[C@]4(C(=C(C(=O)OC)C1)Nc1ccccc14)[C@@H]32 [compound 6, tabersonine]",only modest inhibitory activity,2.86,14.6 ± 4.1,minimal or no effect,41.8 ± 3.1,,
C[C@@]1(CO)[C@H](O)CC[C@@]2(C)[C@H]1CC[C@H]1C[C@@H]3C[C@@]12CC[C@]3(O)CO [aphidicolin],,,,,,effectively reduces cccDNA levels in a dose-dependent manner,
"CCOC(=O)C1=C[C@]2(CC)CCCN3CCc4c(n1c1ccccc41)[C@@H]32 [compound 8, vinpocetine]",negligible inhibitory effects,,,minimal or no effect,,,> 100
